Calls of active or inactive are those of the source. No cut-off for these calls is given here.
What was measured:
[1] = Biodistribution in NMRI mouse urine at 37 MBq/mL, iv after 2 mins postinjection by gamma counting; type: ADME, organism-based; details: in vivo
Method in brief: (§1)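 Normal mice given the 11C tracer i.v.; killed by decapitation at 2 or 60 min p.i. (n = 4 per time point). Blood collected in tared tube and weighed; organs dissected and weighed, then gamma-counted. Counts background-corrected and expressed as %ID per organ or %ID/g tissue.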

[2] = Biodistribution in NMRI mouse cerebrum at 37 MBq/mL, iv after 2 mins postinjection by gamma counting; type: ADME, organism-based; details: in vivo; method in brief: as §1
Liver [3] = assay: Biodistribution in NMRI mouse liver at 37 MBq/mL, iv after 2 mins postinjection by gamma counting; type: ADME, organism-based; details: in vivo; method in brief: as §1
Blood [4] = assay: Biodistribution in NMRI mouse blood at 37 MBq/mL, iv after 2 mins postinjection by gamma counting; type: ADME, organism-based; details: in vivo; method in brief: as §1
Liver [5] = assay: Biodistribution in NMRI mouse liver at 37 MBq/mL, iv after 2 mins postinjection assessed per gram of tissue by gamma counting; type: ADME, organism-based; details: in vivo; method in brief: as §1
Blood [6] = assay: Biodistribution in NMRI mouse blood at 37 MBq/mL, iv after 60 mins postinjection assessed per gram of tissue by gamma counting; type: ADME, organism-based; details: in vivo, 1 h; method in brief: as §1
Liver [7] = assay: Biodistribution in NMRI mouse liver at 37 MBq/mL, iv after 60 mins postinjection assessed per gram of tissue by gamma counting; type: ADME, organism-based; details: in vivo, 1 h; method in brief: as §1
[8] = Biodistribution in NMRI mouse cerebrum at 37 MBq/mL, iv after 60 mins postinjection assessed per gram of tissue by gamma counting; type: ADME, organism-based; details: in vivo, 1 h; method in brief: as §1
Kidney [9] = assay: Biodistribution in NMRI mouse kidney at 37 MBq/mL, iv after 60 mins postinjection by gamma counting; type: ADME, organism-based; details: in vivo, 1 h; method in brief: as §1
Cerebellum [10] = assay: Biodistribution in NMRI mouse cerebellum at 37 MBq/mL, iv after 60 mins postinjection assessed per gram of tissue by gamma counting; type: ADME, organism-based; details: in vivo, 1 h; method in brief: as §1
Blood [11] = assay: Biodistribution in NMRI mouse blood at 37 MBq/mL, iv after 2 mins postinjection assessed per gram of tissue by gamma counting; type: ADME, organism-based; details: in vivo; method in brief: as §1
[12] = Biodistribution in NMRI mouse cerebrum at 37 MBq/mL, iv after 2 mins postinjection assessed per gram of tissue by gamma counting; type: ADME, organism-based; details: in vivo; method in brief: as §1
Blood [13] = assay: Biodistribution in NMRI mouse blood at 37 MBq/mL, iv after 60 mins postinjection by gamma counting; type: ADME, organism-based; details: in vivo, 1 h; method in brief: as §1
Cerebellum [14] = assay: Biodistribution in NMRI mouse cerebellum at 37 MBq/mL, iv after 60 mins postinjection by gamma counting; type: ADME, organism-based; details: in vivo, 1 h; method in brief: as §1
Liver [15] = assay: Biodistribution in NMRI mouse liver at 37 MBq/mL, iv after 60 mins postinjection by gamma counting; type: ADME, organism-based; details: in vivo, 1 h; method in brief: as §1
Cerebellum [16] = assay: Biodistribution in NMRI mouse cerebellum at 37 MBq/mL, iv after 2 mins postinjection assessed per gram of tissue by gamma counting; type: ADME, organism-based; details: in vivo; method in brief: as §1
[17] = Biodistribution in NMRI mouse cerebrum at 37 MBq/mL, iv after 60 mins postinjection by gamma counting; type: ADME, organism-based; details: in vivo, 1 h; method in brief: as §1
Blood [18] = assay: Blood clearance in NMRI mouse assessed ratio of %ID in blood after 2 mins to %ID in blood after 60 mins at 37 MBq/mL, iv; type: ADME, tissue-based
Method in brief: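 Normal mice given i.v. 11C tracer; blood collected at 2 and 60 min p.i. (n = 4 per time point), weighed and gamma-counted. Clearance expressed as the ratio of %ID/g blood at 2 min to %ID/g blood at 60 min.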

Kidney [19] = assay: Biodistribution in NMRI mouse kidney at 37 MBq/mL, iv after 2 mins postinjection by gamma counting; type: ADME, organism-based; details: in vivo; method in brief: as §1
[20] = Partition coefficient, log P in Octanol and 0.025 M phosphate buffer at pH7.4 by gamma counter; type: physicochemical; details: octanol/0.025 M phosphate buffer, pH 7.4
Method in brief: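 HPLC-purified 11C tracer added to 1-octanol and 2 ml 0.025 M phosphate buffer pH 7.4. Vortexed 3 min at room temperature, centrifuged 2700 g for 10 min. Aliquots of each phase weighed and gamma-counted; P = (cpm/ml octanol)/(cpm/ml buffer). Triplicate.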

Intestine [21] = assay: Biodistribution in NMRI mouse intestine at 37 MBq/mL, iv after 2 mins postinjection by gamma counting; type: ADME, organism-based; details: in vivo; method in brief: as §1
[22] = Biodistribution in NMRI mouse urine at 37 MBq/mL, iv after 60 mins postinjection by gamma counting; type: ADME, organism-based; details: in vivo, 1 h; method in brief: as §1
Cerebellum [23] = assay: Biodistribution in NMRI mouse cerebellum at 37 MBq/mL, iv after 2 mins postinjection by gamma counting; type: ADME, organism-based; details: in vivo; method in brief: as §1
Kidney [24] = assay: Biodistribution in NMRI mouse kidney at 37 MBq/mL, iv after 60 mins postinjection assessed per gram of tissue by gamma counting; type: ADME, organism-based; details: in vivo, 1 h; method in brief: as §1
Intestine [25] = assay: Biodistribution in NMRI mouse intestine at 37 MBq/mL, iv after 60 mins postinjection by gamma counting; type: ADME, organism-based; details: in vivo, 1 h; method in brief: as §1
Kidney [26] = assay: Biodistribution in NMRI mouse kidney at 37 MBq/mL, iv after 2 mins postinjection assessed per gram of tissue by gamma counting; type: ADME, organism-based; details: in vivo; method in brief: as §1
[27] = Biodistribution in NMRI mouse hepatobiliary system at 37 MBq/mL, iv after 60 mins postinjection by gamma counting; type: ADME, organism-based; details: in vivo, 1 h; method in brief: as §1
[28] = target: T1, Amyloid-beta precursor protein (Homo sapiens, UniProt P05067); assay: Binding affinity to fibrillar beta-amyloid plaques in cortex of patient with Alzheimer's disease at 1 uM by fluorescence microscopy
Method in brief: (§2)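 Paraffin 8 µm sagittal sections of transgenic APP (London mutation) mouse brain or post-mortem human AD brain; xylol and graded-ethanol deparaffinization, then 1 h incubation with cold compound; tap-water rinse, Mowiol-DABCO mounting. Fluorescence microscopy with UV filter set (excitation 355–425 nm, emission 470 nm longpass). Neighbouring sections immunostained with pan Aβ or AβN25 antibody to check co-localization.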

[29] = target: T1, Amyloid-beta precursor protein; assay: Binding affinity to vascular beta-amyloid plaques in vibratome section of transgenic mouse overexpressing human APP at 0.1 uM by fluorescence microscopy; details: 1 uM, in the assay text read “at 1 uM” for “at 0.1 uM”
Method in brief: (§3)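 Vibratome sections of transgenic APP (London mutation) mouse brain cortex incubated with cold compound. Fluorescence microscopy with UV filter set (excitation 355–425 nm, emission 470 nm longpass). For co-localization, one section was incubated first with AβN25 antibody and then with compound.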

[30] = target: T1, Amyloid-beta precursor protein; assay: Binding affinity to beta-amyloid plaques in cortex of patient with Alzheimer's disease at 1 uM by fluorescence microscopy; method in brief: as §2
[31] = target: T1, Amyloid-beta precursor protein; assay: Displacement of [125I]IMPY from beta-amyloid plaques in brain homogenate of patient with Alzheimer's disease by gamma counting; type: tissue-based
Method in brief: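 Gray-matter homogenates of post-mortem AD cortex in PBS pH 7.4, about 100 mg wet tissue/ml. Incubated 2 h at 37 °C, then GF/B vacuum filtration, two PBS washes, gamma counting. Ki from non-linear regression using Ki = IC50/(1+L/Kd).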

[32] = target: T1, Amyloid-beta precursor protein; assay: Binding affinity to vascular beta-amyloid plaques in vibratome section of transgenic mouse cortex overexpressing human APP at 1 uM by fluorescence microscopy; method in brief: as §3
[33] = target: T1, Amyloid-beta precursor protein; assay: Binding affinity to core beta-amyloid plaques in vibratome section of transgenic mouse overexpressing human APP at 1 uM by fluorescence microscopy; method in brief: as §3
[34] = target: T1, Amyloid-beta precursor protein; assay: Binding affinity to beta-amyloid plaques in subiculum of transgenic mouse overexpressing human APP at 1 uM by fluorescence microscopy; type: tissue-based; method in brief: as §2

T1 sequence (P05067 whole entry): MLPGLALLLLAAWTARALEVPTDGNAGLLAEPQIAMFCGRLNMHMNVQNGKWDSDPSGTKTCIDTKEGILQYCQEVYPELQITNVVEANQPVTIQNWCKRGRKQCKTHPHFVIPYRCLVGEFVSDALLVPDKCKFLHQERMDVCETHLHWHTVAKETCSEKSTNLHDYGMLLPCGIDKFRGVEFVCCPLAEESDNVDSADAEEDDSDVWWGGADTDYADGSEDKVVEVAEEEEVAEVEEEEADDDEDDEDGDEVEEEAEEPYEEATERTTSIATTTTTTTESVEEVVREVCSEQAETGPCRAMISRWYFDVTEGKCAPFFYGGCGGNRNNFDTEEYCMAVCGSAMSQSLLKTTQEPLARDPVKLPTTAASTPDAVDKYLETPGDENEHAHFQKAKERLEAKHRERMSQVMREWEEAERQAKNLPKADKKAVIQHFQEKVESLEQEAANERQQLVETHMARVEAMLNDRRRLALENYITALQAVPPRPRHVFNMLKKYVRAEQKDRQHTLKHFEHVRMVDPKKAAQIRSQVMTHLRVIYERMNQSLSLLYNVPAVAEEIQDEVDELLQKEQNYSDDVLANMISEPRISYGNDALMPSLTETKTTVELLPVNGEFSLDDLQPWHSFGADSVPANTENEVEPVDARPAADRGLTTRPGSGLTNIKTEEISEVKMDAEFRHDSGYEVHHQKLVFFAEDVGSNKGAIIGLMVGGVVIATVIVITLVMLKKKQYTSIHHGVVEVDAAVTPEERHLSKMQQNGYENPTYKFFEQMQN

| Compound | Drug uptake [1] [%ID] | Drug uptake [2] [%ID] | Drug uptake (Liver [3]) [%ID] | Drug uptake (Blood [4]) [%ID] | Drug uptake (Liver [5]) [% ID/g] | Drug uptake (Blood [6]) [% ID/g] | Drug uptake (Liver [7]) [% ID/g] | Drug uptake [8] [% ID/g] | Drug uptake (Kidney [9]) [%ID] | Drug uptake (Cerebellum [10]) [% ID/g] | Drug uptake (Blood [11]) [% ID/g] | Drug uptake [12] [% ID/g] | Drug uptake (Blood [13]) [%ID] | Drug uptake (Cerebellum [14]) [%ID] | Drug uptake (Liver [15]) [%ID] | Drug uptake (Cerebellum [16]) [% ID/g] | Drug uptake [17] [%ID] | Drug uptake (Kidney [19]) [%ID] | Drug uptake (Intestine [21]) [%ID] | Drug uptake [22] [%ID] | other results |
| --- | --- | --- | --- | --- | --- | --- | --- | --- | --- | --- | --- | --- | --- | --- | --- | --- | --- | --- | --- | --- | --- |
| [11CH3]Nc1ccc(-c2nc3cccc(O)c3s2)cc1 | 0.58 | 0.83 | 27.8 | 9.8 | 14.5 | 0.57 | 4 | 0.16 | 2.5 | 0.1 | 4.6 | 2.6 | 1.2 | 0.01 | 7.1 | 2.8 | 0.05 | 9 | 9.4 | 24.8 | Ratio (Blood [18]): 12; logD [20]: 2.45; Drug uptake (Cerebellum [23]): 0.22 %ID; Drug uptake (Kidney [24]): 4.8 % ID/g; Drug uptake (Intestine [25]): 54.7 %ID; Drug uptake (Kidney [26]): 16.9 % ID/g |
| CNc1ccc(-c2nc3ccc(O)cc3s2)cc1 [PITTSBURGH COMPOUND B UNLABELLED] | 0.2 | 1.1 | 15.6 | 7.9 | 7.9 | 1.1 | 5 | 0.6 | 4.8 | 0.3 | 3.1 | 3.6 | 2.7 | 0 | 9.8 | 1.6 | 0.2 | 10.3 | 12 | 24.4 | Drug uptake (Cerebellum [23]): 0.2 %ID; Drug uptake (Kidney [24]): 9.1 % ID/g; Drug uptake (Intestine [25]): 42.5 %ID; Drug uptake (Kidney [26]): 19.9 % ID/g |
| [11CH3]Nc1ccc(-c2nc3c(O)cccc3s2)cc1 | 0.2 | 1.2 | 21.2 | 13.8 | 11.1 | 1 | 3.7 | 0.3 | 0.6 | 0.6 | 6.5 | 3.8 | 2.3 | 0 | 6.4 | 2.7 | 0.1 | 10.6 | 12 | 22.7 | Drug uptake [27]: 59 %ID; Ratio (Blood [18]): 6; logD [20]: 3.18; Drug uptake (Cerebellum [23]): 0.2 %ID; Drug uptake (Kidney [24]): 1.2 % ID/g; Drug uptake (Intestine [25]): 52.3 %ID; Drug uptake (Kidney [26]): 19.4 % ID/g |
| CNc1ccc(-c2nc3cc(O)ccc3s2)cc1 | – | – | – | – | – | – | – | – | – | – | – | – | – | – | – | – | – | – | – | – | Activity [28]: Active; Activity [29]: Active; Activity [30]: Active; Ki [31]: 11.5 nM; Activity [32]: Active; Activity [33]: Active; Activity [34]: Active |
| [11CH3]Nc1ccc(-c2nc3cc(O)ccc3s2)cc1 | 0.35 | 1.3 | 25.8 | 6 | 12.1 | 0.21 | 2.2 | 0.09 | 0.7 | 0.08 | 2.5 | 4.3 | 0.5 | 0.01 | 4.2 | 4.4 | 0.03 | 8.1 | 12.9 | 14.6 | Drug uptake [27]: 78 %ID; logD [20]: 2.48; Drug uptake (Cerebellum [23]): 0.57 %ID; Drug uptake (Kidney [24]): 1.2 % ID/g; Drug uptake (Intestine [25]): 73.7 %ID; Drug uptake (Kidney [26]): 14.2 % ID/g |
| CNc1ccc(-c2nc3cccc(O)c3s2)cc1 | – | – | – | – | – | – | – | – | – | – | – | – | – | – | – | – | – | – | – | – | Activity [28]: Active; Activity [29]: Active; Activity [30]: Active; Ki [31]: 11.2 nM; Activity [32]: Active; Activity [34]: Active |
| CNc1ccc(-c2nc3c(O)cccc3s2)cc1 | – | – | – | – | – | – | – | – | – | – | – | – | – | – | – | – | – | – | – | – | Activity [28]: Active; Activity [30]: Active; Ki [31]: 18.8 nM; Activity [34]: Active |
